In one series the test system is L1210. In words: Inhibition of growth of murine leukemia (L1210) cells. The settings on record: Mus musculus. The class given is functional, cell-based. In a few lines:
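Murine leukemia L1210 cells grown in culture with drug for 40 h; IC50 taken as the concentration (nM) giving 50% growth inhibition.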

Series [1] relates to Lewis lung carcinoma cell line. Briefly: Optimal dose administered intraperitoneally to mice infected with Lewis lung carcinoma cells(LL) in vivo. The class given is functional, Mus musculus.
Series [2] relates to Lewis lung carcinoma cell line. In words: The percentage increase in lifespan of compound with Lewis lung carcinoma tumor bearing controls when treated at OD. The class given is functional, Mus musculus. The method in brief:
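Lewis lung carcinoma: 10^6 cells inoculated intravenously. ILSmax is the percentage increase in lifespan over tumor-bearing controls at the optimal dose (mg/kg per day). Groups of six; long-term survivors counted at 60 days; values above 40% considered significant.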

Series [3] concerns P388. In words: The percentage increase in lifespan of compound with P388 tumor bearing controls when treated at optimal dose. Type of series: functional, Mus musculus. In a few lines: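 P388 leukemia: 10^6 cells inoculated intraperitoneally. ILSmax is the percentage lifespan increase over tumor-bearing controls at the optimal dose (mg/kg per day). Groups of six; long-term survivors counted at 50 days; values above 20% considered significant.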

Series [4] deals with P388. In words: Optimal dose following i.p. administration on days 1,5 and 9 after inoculation of 10e6 P388 leukemia cells to mice. Type of series: functional, Mus musculus. The method in brief: (§1)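 Mice inoculated intraperitoneally with 10^6 P388 leukemia cells. Drug given i.p. as a solution in 0.1 mL 30% v/v ethanol/water on days 1, 5 and 9. Optimal dose in mg/kg per day. ILS is the percent increase in lifespan over untreated tumor-bearing controls at that dose; above 20% counted significant. Long-term survival judged at 50 days, groups of six.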

Series [5] has as its system poly[d(A-T)] and poly[d(G-C)]. Briefly: Binding constant for poly[d(A-T)] and poly[d(G-C)] by ethidium bromide displacement.
Series [6] has as its system Lewis lung carcinoma cell line. Briefly: Optimal dose administered intraperitoneally to mice infected with Lewis lung carcinoma cells(LL) in vivo. The class given is functional, Mus musculus.
Series [7] has as its system P388. Briefly: The percentage increase in lifespan of compound with P388 tumor bearing controls when treated at optimal dose; Not active. Type of series: functional. The settings on record: Mus musculus. In a few lines: as §1
The subject of series [8] is Lewis lung carcinoma cell line. In words: The percentage increase in lifespan of compound with Lewis lung carcinoma tumor bearing controls when treated at OD; Not active. Type of series: functional, cell-based. The settings on record: Mus musculus.
The subject of series [9] is P388. Briefly: Optimal dose administered intraperitoneally on days 1,5 and 9 after intraperitoneal inoculation of 10e6 P388 leukemia cells in vivo. The class given is functional, Mus musculus. The method in brief:
as §1

Series [10] can be described thus: pKa was evaluated. The class given is physicochemical. In a few lines:
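pKa determined spectrophotometrically in aqueous solution.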

The test system of series [11] is Lewis lung carcinoma cell line. Briefly: OD administered intraperitoneally to mice infected with Lewis lung carcinoma cells(LL) in vivo. Type of series: functional, Mus musculus.

“And” between values parts separate entries of the source, which are not always exact repeats. Equal values may be shown once. The source made the active and inactive calls.

In the case of `CN(C)CCNC(=O)c1cccc2c1nc(-c1ccc(F)cc1)c1ccccc12.Cl.Cl`, in the series on L1210, the midpoint of inhibition, the IC50, lay at 43 nM. Also, the OD came out at 45 mg/kg/day in [1] and 20 mg/kg/day in the series with P388 [4]. The ILSmax in series [2] was determined as 45%; in the series on P388 [3] it was 63%.
Compound `CN(C)CCCNC(=O)c1cccc2c1ncc1ccccc12.Cl.Cl` came in with an IC50 in the series on L1210 of 3590 nM. The compound also yielded an OD with P388 [4] of 100 mg/kg/day. Moreover, in [5], the Log K was 5.74 and 5.37.
On to `CN(C)CCNC(=O)c1cccc2c1nc(-c1ccc(Br)cc1)c1ccccc12`, for which the half-inhibitory concentration (IC50) with L1210 came out at 1010 nM. For the same compound, the OD is 45 mg/kg/day in [6] and 65 mg/kg/day in the series on P388 [4]. The ILS max result in the series on P388 [7] is “inactive”. In addition, the ILSmax result in series [8] was “inactive”. Besides, the Log K in [5] was 7.04 and 6.76.
In turn, `CN(C)CCNC(=O)c1cccc2c1nc(-c1ccccc1Cl)c1ccccc12.Cl` showed a half-maximal inhibitory concentration (IC50) with L1210 of 2870 nM. In addition, in the series on P388 [7], the ILSmax result was “inactive”. The OD with P388 [4] is 45 mg/kg/day. In addition, the Log K in series [5] was 6.45 and 6.6.
As to `CN(C)CCCCNC(=O)c1cccc2c1nc(-c1ccccc1)c1ccccc12.Cl.Cl`, in the series with L1210, the IC50 came to 1060 nM. The OD in [1] is 45 mg/kg/day; in the series on P388 [9] it was 65 mg/kg/day. In addition, the ILS max result in the series on P388 [7] is “inactive”. Also, in series [8], the ILSmax entry was “inactive”. Also, in series [5], the Log K was 6.59 and 6.4.
For `CN(C)CCNC(=O)c1cccc2c1nc(-c1cccnc1)c1ccccc12.Cl.Cl.Cl`, the IC50 with L1210 came out at 13 nM. The OD was determined as 65 mg/kg/day in series [1] and 45 mg/kg/day with P388 [4]. For the same compound, the ILSmax is 93% in [2] and 104% with P388 [3]. Besides, the Log K in [5] is 6.35 and 6.21.
`CN(C)CCNC(=O)c1cccc2c1nc(-c1ccc(Cl)cc1)c1ccccc12` came in with a pKa in series [10] of 2.52. This compound returned an IC50 with L1210 of 410 nM. The OD in series [1] turned out to be 65 mg/kg/day; with P388 [4], 45 mg/kg/day. This compound had an ILSmax in the series with P388 [3] of 34%. In addition, in [8], the ILSmax result is “inactive”. Besides, the Log K in [5] is 6.26 and 6.24.
Consider `CN(C)CCNC(=O)c1cccc2c1nc(-c1ccc([N+](=O)[O-])cc1)c1ccccc12`, for which the 50% inhibitory concentration (IC50) in the series with L1210 was determined as 540 nM. The OD (in series [6]; in the series with P388 [9]) was 65 mg/kg/day throughout. The ILSmax with P388 [3] stood at 65%. Also, the ILSmax entry in series [8] is “inactive”. For the same compound, in [5], the Log K is 6.41 and 6.54.
`CN(C)CCNC(=O)c1cccc2c1nc(-c1ccc(I)cc1)c1ccccc12.Cl.Cl` registered an IC50 in the series on L1210 of 2240 nM. Besides, the OD (in series [1]; with P388 [4]) was 65 mg/kg/day throughout. Further, the ILSmax entry (with P388 [7]; in series [8]) was “inactive” each time. Moreover, the Log K in series [5] is 7.33 and 7.23.
For the compound `CN(C)CCNC(=O)c1cccc2c1nc(-c1ccccn1)c1ccccc12.Cl`, the IC50 in the series on L1210 was found to be 720 nM. Moreover, the OD (in series [1]; in the series with P388 [4]) was 65 mg/kg/day each time. For the same compound, the ILSmax in the series on P388 [3] is recorded as 20%. For the same compound, the Log K in series [5] was 5.69 and 5.77.
On to `CN(C)CCNC(=O)c1cccc2c1nc(-c1ccncc1)c1ccccc12.Cl.Cl`, for which it took 14 nM to reach half-maximal inhibition in the series with L1210 (IC50). The OD (in series [1]; with P388 [4]) was 100 mg/kg/day each time. In the series with P388 [3], the ILSmax came out at 93%. Moreover, the ILSmax result in [8] was “inactive”. Besides, the Log K in [5] was 6.9 and 7.
As for `COc1ccc(-c2nc3c(C(=O)NCCN(C)C)cccc3c3ccccc23)cc1.Cl.Cl`, in the series with L1210, the IC50 amounted to 500 nM. The OD is 100 mg/kg/day in series [6] and 65 mg/kg/day with P388 [9]. In the series on P388 [3], this compound displayed an ILSmax of 22%. In addition, in series [8], the ILSmax entry is “inactive”.
Turning to `CC(=O)Nc1ccc(-c2nc3c(C(=O)NCCN(C)C)cccc3c3ccccc23)cc1`, the midpoint of inhibition in the series with L1210, the IC50, lay at 54 nM. For the same compound, the OD worked out at 45 mg/kg/day in series [6] and 30 mg/kg/day in the series on P388 [4]. In the series with P388 [3], this compound showed an ILSmax of 22%. For the same compound, the ILSmax entry in [8] is “inactive”. Besides, in series [5], the Log K was 6.13 and 6.31.
Regarding `Br.Br.CN(C)CCNC(=O)c1cccc2c1nc(-c1ccc(O)cc1)c1ccccc12.Cl.Cl`, the midpoint of inhibition with L1210, the IC50, lay at 370 nM. The OD (in series [1]; in the series with P388 [4]) was 65 mg/kg/day each time. Further, the ILS max result (with P388 [7]; in [8]) was “inactive” in each case.
Compound `CN(C)CCNC(=O)c1cccc2c1nc(-c1ccc(NS(C)(=O)=O)cc1)c1ccccc12.Cl.Cl` showed a half-inhibitory concentration (IC50) with L1210 of 350 nM. Moreover, the OD worked out at 20 mg/kg/day in series [11] and 30 mg/kg/day in the series with P388 [4]. In addition, the ILSmax entry (in the series on P388 [7]; in series [8]) was “inactive” throughout. For the same compound, the Log K in series [5] is 6.24 and 6.36.
The compound `CN(C)CCNC(=O)c1cccc2c1nc(-c1ccccc1)c1ccccc12` had a pKa in [10] of 2.75. It took 120 nM to reach half-maximal inhibition with L1210 (IC50). For the same compound, the OD in [1] is 65 mg/kg/day; in the series with P388 [4], 45 mg/kg/day. For the same compound, the ILSmax in [2] amounted to 126%; in the series on P388 [3], 92%. In series [5], the Log K is 6.26 and 6.33.
As for `CN(C)CCNC(=O)c1cccc2c1nc(-c1ccc(N)cc1)c1ccccc12`, the 50% inhibitory concentration (IC50) in the series on L1210 came out at 130 nM. For the same compound, the OD in series [6] is 45 mg/kg/day; with P388 [9], 30 mg/kg/day. The same compound came in with an ILSmax with P388 [3] of 27%. Further, the ILSmax entry in [8] was “inactive”. Further, the Log K in [5] was 6.29 and 6.57.
In turn, `CN(C)CCCCNC(=O)c1cccc2c1ncc1ccccc12.Cl` displayed a half-inhibitory concentration (IC50) in the series on L1210 of 3290 nM. Further, in the series with P388 [9], the OD was found to be 100 mg/kg/day. Also, the Log K in series [5] was 5.64 and 5.28.
Turning to `CN(C)CCCNC(=O)c1cccc2c1nc(-c1ccccc1)c1ccccc12.Cl.Cl`, the half-maximal inhibitory concentration (IC50) in the series with L1210 was 1120 nM. For the same compound, the OD in series [1] was 65 mg/kg/day; in the series on P388 [4], 45 mg/kg/day. In addition, the ILSmax with P388 [3] stood at 24%. In addition, in [8], the ILSmax entry was “inactive”. The Log K in series [5] was 6.5 and 6.11.
Turning to `CN(C)CCNC(=O)c1cccc2c1ncc1ccccc12.Cl.Cl`, the pKa in [10] is 2.95. In the series on L1210, inhibition was half-maximal at 2100 nM (IC50). The OD in [1] came to 150 mg/kg/day; in the series with P388 [4] it was 100 mg/kg/day. Besides, the figures for the ILSmax (in series [2]; in the series on P388 [3]) were 117% and 73%, respectively. Also, the Log K in series [5] is 5.9 and 5.61.
Compound `CN(C)CCNC(=O)c1cccc2c1nc(-c1cccc(Cl)c1)c1ccccc12.Cl.Cl` had a half-inhibitory concentration (IC50) with L1210 of 66 nM. The OD in [1] was 100 mg/kg/day; with P388 [4], 65 mg/kg/day. Also, in the series on P388 [3], the ILSmax is recorded as 88%. In series [5], the Log K is 6.41 and 6.56.

Source of the values: ChEMBL document CHEMBL1124080, “Potential antitumor agents. 55. 6-Phenylphenanthridine-4-carboxamides: a new class of DNA-intercalating antitumor agents” (J Med Chem, 1988).
